PMI act: increases human mannose-6-phosphate isomerase activity. P34949. purified human PMI, coupled resazurin fluorescence, 20 min; hits give high values; 1 = vehicle control, 0 substrate-free wells. activation factor at 20 µM. 0.005% of 190,000 active. AID 1214;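 active = activation factor of 2 or more at 20 µM, relative to plate controls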
Target sequence (P34949 whole entry, looked up): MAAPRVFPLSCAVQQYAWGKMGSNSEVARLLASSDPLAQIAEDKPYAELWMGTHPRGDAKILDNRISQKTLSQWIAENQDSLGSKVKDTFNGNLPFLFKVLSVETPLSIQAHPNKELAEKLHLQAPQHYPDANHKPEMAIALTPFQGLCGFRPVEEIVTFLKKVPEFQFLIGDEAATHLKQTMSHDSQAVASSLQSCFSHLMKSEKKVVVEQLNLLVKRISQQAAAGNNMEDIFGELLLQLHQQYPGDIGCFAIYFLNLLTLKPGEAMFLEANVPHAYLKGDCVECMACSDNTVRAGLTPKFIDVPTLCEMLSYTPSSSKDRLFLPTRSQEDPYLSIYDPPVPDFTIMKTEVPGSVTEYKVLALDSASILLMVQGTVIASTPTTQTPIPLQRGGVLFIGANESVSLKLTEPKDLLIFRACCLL
FLuc inhib CS: counter-screen for luciferase assay inhibitors: firefly luciferase inhibition. ATPLite firefly luciferase biochemical luminescence, 10 min. inhibition, % at 10 µM. 1.5% of 200,000 active. AID 1006;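 active = inhibition above about 50% when tested at 10 µM, limit read from the data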
FLuc act counter: affects firefly luciferase, flagging false hits in luciferase stimulation screens. ATPlite luciferase biochemical, luminescence, 10 min; 0 = ATP-free wells, 1 = DMSO control. P08659. AID 1027. 200,000 tested, under 10 active. activation factor at 10 µM;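 active = luciferase activation factor, scaled between plate controls, of at least 2 with compound at 10 µM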
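test system = cell-free luciferase reagent | medium = PBS as buffer for the ATP substrate | dosing = test compounds dosed from 2 mM stocks in 100% DMSO | incubation = 10 min at ambient temperature | detection = luminescence measurement of luciferase light output | benchmarks = low control with PBS replacing ATP, high control enzyme plus ATP without compound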
Diaphorase act: diaphorase activation or chemical reduction counter-screen. Diaphorase/resazurin coupled assay, resorufin fluorescence, 16 min; hits give high values; 1 = vehicle wells, 0 = NADH-free wells. activation factor at 20 µM. 0.005% of 190,000 active;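 active = diaphorase activity raised at least twofold by the compound at 20 µM; inactive = activation factor below 2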
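test system = bacterial diaphorase enzyme (C. kluyveri) | quantity = enzyme 0.07 U/mL final | reagent = NADH substrate 0.114 mM plus resazurin dye 0.1 mM, final | incubation = 16 min enzyme reaction, ambient temperature | buffer or medium = HEPES pH 7.4 buffer with MgCl2 and Tween 20 | signal = fluorescence of resorufin, 544 nm excitation, 590 nm emission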
Diaphorase inh: counter-screen for diaphorase-based assays: diaphorase inhibitors and chemical oxidizers; diaphorase resazurin-to-resorufin fluorescence, NADH, 16 min; bacterial (C. kluyveri) enzyme, not human; 0.69% of 190,000 active; inhibition, % at 20 µM;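 active = primary screen inhibition at 20 µM above a set limit, cut at about 50% in these data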;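 note: plate controls were DMSO with full reaction for no effect and wells lacking NADH for full effect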
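System: Diaphorase enzyme from Clostridium kluyveri | Amount: Enzyme working solution with 0.14 U/mL diaphorase | Benchmarks: No-NADH positive control and DMSO neutral control | Signal: Fluorescence of resorufin formed from resazurin, Ex 544/Em 590 nm | Schedule: 16-min room-temperature incubation before reading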
PMI act hi M6P: increases human PMI activity with near-saturating mannose 6-phosphate | P34949 | coupled PMI enzyme assay, resazurin fluorescence, 20 min; hits give high values; 1 = untreated enzyme, 0 = substrate-free blank | activation factor at 20 µM | 0.34% of 190,000 active | AID 1216;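 active = activation factor of 2 or more at 20 µM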
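Test system: Human PMI in coupled enzyme assay | Input: 15 ng/mL PMI | Medium: HEPES-buffered pH 7.4 with magnesium and detergent | Compound: One concentration, 20 µM, in 1% DMSO | Incubation: Enzyme reaction with compound 20 min at room temperature | Detection: Diaphorase-driven resazurin-to-resorufin fluorescence, excitation 544, emission 590 nm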
* hit, by the source's call; . = not tested or not shown. Compounds with a hit are over-represented: about 2.5% of the library has one in this group of screens.

SMILES | PMI act | FLuc inhib CS | FLuc act counter | Diaphorase act | Diaphorase inh | PMI act hi M6P
CCC(CO)NS(=O)(=O)c1cc(-c2nn(C)c(=O)c3ccccc23)ccc1C (configuration not stated) | 0.9 | -7 | 1.1 | 0.8 | 16 | 1
COc1cc(SC)ccc1C(=O)Nc1ccon1 | 0.9 | 31 | 0.7 | 1 | 0 | 1
Cc1nc2sc3c(NCc4ccco4)ncnc3c2c2c1COC(C)(C)C2 | 0.9 | -4 | 1 | 0.3 | 66* | 1
C#CCOCCOCCOCCNc1nc(N2CCN(C(=O)[C@H](Cc3cc4ccccc4[nH]3)n3cc([C@@H](N)C(C)CC)nn3)CC2)nc(N2CCN(C(=O)[C@H](Cc3cc4ccccc4[nH]3)n3cc([C@@H](N)Cc4ccc(O)cc4)nn3)CC2)n1 (some centres not stated) | 1.2 | -9 | 1.1 | 1.9 | -86 | 1.1
O=C(NC(=S)Nc1nc2ccccc2s1)c1cccs1 | 0.8 | 90* | 0.1 | 0.5 | 46 | 0.9
C/C(=N/NC(=O)c1cccs1)c1c(C)[nH]n(-c2nc3ccccc3s2)c1=O | 1.1 | 93* | 0.1 | 0.8 | 17 | 1.2
O=C(CCl)Nc1nc(-c2ccco2)c(-c2ccco2)s1 | 1.2 | 2 | 1 | 0.3 | 65* | 1.1
Cc1nc(C/C(=N\Nc2ccccc2)c2ccc(O)cc2O)cs1 | 1.4 | 0 | 1 | 0.7 | 35 | 2.1*
Cc1ccc(C(=O)C(c2ccccc2)N2Cc3ccccc3C2=N)cc1 (configuration not stated) | 1.1 | -4 | 1 | 0.9 | 9 | 1.2
CCN(CC)c1ccc(NC(=O)Nc2cccc(C(C)=O)c2)cc1 | 0.7 | 52* | 0.5 | 0.7 | 31 | 0.7
CCOc1ccc(N=Cc2c(O)cc(C)oc2=O)cc1 | 0.9 | 53* | 0.5 | 0.9 | 12 | 0.9
CCn1c(=O)cc(SCC(=O)Nc2cccnc2)c2ccccc21 | 0.9 | -5 | 1 | 0.9 | 10 | 0.9
Cc1ccc2nc(-c3ccccc3N)[nH]c2c1 | 0.9 | 80* | 0.2 | 0.9 | 14 | 0.8
COc1ccccc1N/N=C/c1c(CO)cnc(C)c1O | 1.6 | 4 | 1 | 0.9 | 10 | 2.1*
O=C(/C=C/c1ccc(Cl)cc1Cl)N1CCc2ccccc21 | 1 | 63* | 0.4 | 0.9 | 9 | 1
CCC(=O)Nc1cccc2cccnc12 | 1 | -8 | 1.1 | 0.9 | 8 | 1
O=C(Nc1nc(=O)c2ccccc2s1)c1ccc(F)cc1 | 1.3 | 54* | 0.5 | 0.8 | 16 | 1.6
Cc1nc2ccccc2n1CCc1nc2c3ccccc3nc(=S)n2[nH]1 | 1 | -5 | 1.1 | 0.1 | 89* | 1
C(=N\Nc1nc2ccccc2[nH]1)/c1ccc2c(c1)OCO2 | 1 | 55* | 0.5 | 1.1 | -9 | 1
Cc1cc(C(=O)COC(=O)C(C)NC(N)=O)c(C)n1Cc1ccco1 (configuration not stated) | 1 | 67* | 0.3 | 0.9 | 7 | 1
Cc1ccc(O)c(N=CC2=C(O)c3ccccc3C2=O)c1 | 1.2 | 32 | 0.7 | 0.8 | 22 | 0.8
Cc1ccc(CNC(=O)c2ccc(C#CC(C)(C)O)s2)cc1 | 1 | -3 | 1 | 0.9 | 7 | 1
Nc1ccc2oc(-c3ccccn3)nc2c1 | 1 | 58* | 0.4 | 0.9 | 5 | 0.6
CCOc1ccc(/C=N/NC(=O)c2csc(C)c2C)c(OCC)c1 | 0.9 | -5 | 1 | 0.9 | 8 | 0.8
CC(C)n1nc(C(=O)Nc2nc3ccccc3[nH]2)c2ccccc2c1=O | 0.9 | -6 | 1.1 | 0.7 | 26 | 0.9
SMILES | PMI act | FLuc inhib CS | FLuc act counter | Diaphorase act | Diaphorase inh | PMI act hi M6P
C=CCNc1nc(NCc2ccccc2)c(C#N)c2c1CN(C)CC2 | 0.5 | -2 | 1 | 0.4 | 63* | 0.3
O=C1OC2(CCCCC2)OC(=O)C1=CNc1ccc2c(c1)OCO2 | 0.9 | 7 | 0.9 | 1 | -3 | 0.8
N/C(=N\OC(=O)/C=C/c1ccccc1)c1cccnc1 | 0.9 | 81* | 0.2 | 0.9 | 10 | 0.9
Cc1cc(/C=N/NC(=O)COc2cccc3cccnc23)c(C)n1-c1ccc(O)cc1 | 1 | 57* | 0.4 | 1 | 4 | 0.8
c1ccc(CSc2ccc(-c3ccccn3)nn2)cc1 | 1.2 | 58* | 0.4 | 1.1 | -10 | 1.3
CC(C)OCCCN1CN(S(=O)(=O)c2ccc(Cl)cc2)c2nc3ccccc3nc21 | 1.4 | -1 | 1 | 0.8 | 16 | 2*
Cc1ccc(C(=O)NCCc2cccs2)cc1 | 1 | 89* | 0.1 | 0.5 | 45 | 1.1
CCCOc1ccc2cc(-c3ccccn3)c(=O)oc2c1 | 1 | 92* | 0.1 | 0.9 | 6 | 1
Cc1cc(C(=O)Cn2nc(C(=O)O)c3ccccc3c2=O)c(C)n1-c1ccc(F)cc1 | 1 | 76* | 0.2 | 0.8 | 18 | 0.9
O=C(c1cccn2c(=O)c3ccc(Cl)cc3nc12)N1CCN(Cc2ccc3c(c2)OCO3)CC1 | 1 | -9 | 1.1 | 0.9 | 14 | 1
Cc1ccc2nc(/C=C/c3cccc(F)c3)ccc2c1 | 1.1 | 52* | 0.5 | 0.8 | 22 | 1.1
CCOc1ccc(S(=O)(=O)N2CCN(C(=O)c3sccc3C)CC2)cc1 | 1 | -3 | 1 | 0.9 | 10 | 1.1
CCN(CC)S(=O)(=O)c1ccc(OC)c(NC(=O)C(Cc2ccccc2)N2C(=O)c3ccccc3C2=O)c1 (configuration not stated) | 0.9 | -1 | 1 | 0.9 | 14 | 1
CC(C)c1nnc(NC(=O)c2ccc3c(c2)OCO3)s1 | 1 | 51* | 0.5 | 1 | 4 | 1.1
CCOC(=O)c1c(NC(=O)CSc2nnc3c(Cl)cc(Cl)cn23)sc2c1CCC2 | 0.7 | 4 | 1 | 0.3 | 69* | 0.7
Cc1ccc(C(=O)Oc2ccc([N+](=O)[O-])cc2)cc1S(=O)(=O)N1CCCCCC1 | 0.9 | -4 | 1 | 0.8 | 18 | 1
COc1ccc(-c2nc3ccccc3c(=O)n2CCOc2cc(C)ccc2C)cc1 | 0.9 | -3 | 1 | 0.9 | 13 | 1
COc1cc(C2Nn3c(nnc3-c3ccccc3OC)S2)ccc1O (configuration not stated) | 1.2 | -4 | 1 | 1.1 | -7 | 1.3
Cc1cccc(N2CCN(C(=O)N3CCCCC3)CC2)c1C | 1.1 | -2 | 1 | 1 | -3 | 1.1
COc1ccc(C(=O)NC(=S)NNC(=O)c2cnccn2)cc1 | 0.7 | 4 | 1 | 0.4 | 65* | 1.1
COc1cc(SC)ccc1C(=O)Nc1cccc(C)n1 | . | 70* | 0.3 | . | . | .
CCCn1c(N)c(C(=O)COC(=O)c2c(C)noc2C)c(=O)n(C)c1=O | 1 | -6 | 1.1 | 0.8 | 20 | 1
O=C(/C=C/Nc1cccc([N+](=O)[O-])c1)c1cccs1 | 1.1 | 51* | 0.5 | 1 | 5 | 1.1
